Assay results published in ChEMBL document CHEMBL1126744, “Synthesis and structure-activity relationships of phenyl-substituted benzylamine antimycotics: a novel benzylbenzylamine antifungal agent for systemic treatment” (1993).
In brackets after ≈: the same amount, converted by molar mass.

Key:
Aspergillus fumigatus = assay: In vitro antifungal activity against Aspergillus fumigatus expressed as MIC (mg/L); type: functional
Summary of the method: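 Broth dilution in glass tubes with Sabouraud's dextrose broth (pH 6.5). Inoculum was filamentous growth scraped from Kimmig agar cultures (30 °C, 21 days). Compounds were dissolved in DMSO and serially diluted in medium. Tubes were incubated 72 h at 30 °C. MIC is the lowest concentration with no macroscopically visible growth.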

Trichophyton benhamiae = assay: In vitro antifungal activity against Trichophyton mentagrophytes expressed as MIC (mg/L); type: functional, Arthroderma benhamiae
Summary of the method: (§1)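 Fungi were grown on Kimmig agar (30 °C, 21 days) and harvested with a spatula. They were tested in glass tubes of Sabouraud's dextrose broth (pH 6.5) containing DMSO-dissolved compound serially diluted in medium. After 7 days at 30 °C, MIC was read as the lowest concentration with no macroscopically visible growth.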

Candida albicans [1] = assay: In vitro antifungal activity against Candida albicans delta124 expressed as MIC (mg/L); type: functional
Summary of the method: (§2)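 Tube broth dilution in malt extract broth (pH 4.8). Blastospores came from yeast nitrogen base cultures shaken at 37 °C for about 30 h. Compounds in DMSO were serially diluted in the broth. After 48 h at 30 °C, MIC was taken as the lowest concentration without macroscopically detectable growth.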

Sporothrix schenckii = assay: In vitro antifungal activity against Sporothrix schenck ii expressed as MIC (mg/L); type: functional; summary of the method: as §1
Candida albicans [2] = assay: In vitro antifungal activity against Candida albicans delta9 expressed as MIC (mg/L); type: functional; summary of the method: as §2
Candida parapsilosis = assay: In vitro antifungal activity against Candida parapsilosis delta39 expressed as MIC (mg/L); type: functional; settings: Lodderomyces parapsilosis; summary of the method: as §2
Microsporum canis = assay: In vitro antifungal activity against Microsporum canis expressed as MIC (mg/L); type: functional; summary of the method: as §1
Cavia porcellus [3] = assay: Percent mycological cure at a dose of 8 mg/kg per day in guinea pig trichophytosis model (treatment once daily for 9 days starting on the day of inoculation); type: functional
Cavia porcellus [4] = assay: In vivo inhibition in guinea pig trichophytosis model; type: functional
Cavia porcellus [5] = assay: Percent mycological cure in guinea pig skin candidosis model (topical treatment twice daily for 5 days starting 3 days after inoculation) using 2% solution (ED50=1.32%); type: functional

Structure (SMILES)	MIC (Aspergillus fumigatus)	MIC (Trichophyton benhamiae)	MIC (Candida albicans [1])	MIC (Sporothrix schenckii)	MIC (Candida albicans [2])	MIC (Candida parapsilosis)	MIC (Microsporum canis)	Cure (Cavia porcellus [3])	ED50 (Cavia porcellus [4])	Cure (Cavia porcellus [5])
CCN(c1ccccc1)c1ccc(CN(C)Cc2cccc3ccccc23)cc1	> 200 µg/mL	0.006 µg/mL (≈ 0.0158 µM)	> 200 µg/mL	3.13 µg/mL (≈ 8.23 µM)	> 200 µg/mL	3.13 µg/mL (≈ 8.23 µM)	0.006 µg/mL (≈ 0.0158 µM)	–	–	–
CN(Cc1ccc(C2(c3ccccc3)CC2)cc1)Cc1cccc2ccccc12	1.56 µg/mL (≈ 4.13 µM)	0.006 µg/mL (≈ 0.0159 µM)	3.13 µg/mL (≈ 8.29 µM)	0.1 µg/mL (≈ 0.265 µM)	1.56 µg/mL (≈ 4.13 µM)	0.1 µg/mL (≈ 0.265 µM)	0.003 µg/mL (≈ 0.00795 µM)	–	–	–
CC(=O)N(c1ccccc1)c1ccc(CN(C)Cc2cccc3ccccc23)cc1	> 200 µg/mL	0.8 µg/mL (≈ 2.03 µM)	> 200 µg/mL	> 200 µg/mL	> 200 µg/mL	> 200 µg/mL	3.13 µg/mL (≈ 7.93 µM)	–	–	–
CN(Cc1ccc(/C=C/c2ccccc2)cc1)Cc1cccc2ccccc12	> 200 µg/mL	0.1 µg/mL (≈ 0.275 µM)	> 200 µg/mL	> 200 µg/mL	> 200 µg/mL	> 200 µg/mL	0.01 µg/mL (≈ 0.0275 µM)	–	–	–
CN(Cc1ccc(Cc2ccccc2)cc1)Cc1cccc2ccccc12	> 100 µg/mL	0.05 µg/mL (≈ 0.142 µM)	> 100 µg/mL	1.56 µg/mL (≈ 4.44 µM)	50 µg/mL (≈ 142 µM)	6.25 µg/mL (≈ 17.8 µM)	0.05 µg/mL (≈ 0.142 µM)	–	–	–
CN(Cc1ccc(C(C)(C)c2ccccc2)cc1)Cc1cccc2ccccc12	0.1 µg/mL (≈ 0.263 µM)	0.006 µg/mL (≈ 0.0158 µM)	1.56 µg/mL (≈ 4.11 µM)	0.2 µg/mL (≈ 0.527 µM)	0.8 µg/mL (≈ 2.11 µM)	0.1 µg/mL (≈ 0.263 µM)	0.003 µg/mL (≈ 0.0079 µM)	100%	4.6 mg/kg/day	90%
CN(Cc1ccc(Nc2ccccc2)cc1)Cc1cccc2ccccc12	> 200 µg/mL	> 100 µg/mL	> 200 µg/mL	> 200 µg/mL	> 200 µg/mL	> 200 µg/mL	> 100 µg/mL	–	–	–
COC1=CC(=O)C[C@@H](C)[C@]12Oc1c(Cl)c(OC)cc(OC)c1C2=O [GRISEOFULVIN]	–	–	–	–	–	–	–	–	40.7 mg/kg/day	–
CC(=O)N1CCN(c2ccc(OCC3COC(Cn4ccnc4)(c4ccc(Cl)cc4Cl)O3)cc2)CC1 (configuration not stated) [KETOCONAZOLE]	–	–	–	–	–	–	–	–	50.8 mg/kg/day	–
CN(C/C=C/C#CC(C)(C)C)Cc1cccc2ccccc12 [TERBINAFINE]	0.8 µg/mL (≈ 2.75 µM)	0.003 µg/mL (≈ 0.0103 µM)	25 µg/mL (≈ 85.8 µM)	0.4 µg/mL (≈ 1.37 µM)	6.25 µg/mL (≈ 21.4 µM)	0.8 µg/mL (≈ 2.75 µM)	0.006 µg/mL (≈ 0.0206 µM)	–	–	–

Continued, in another order:

MIC (Aspergillus fumigatus)	MIC (Trichophyton benhamiae)	MIC (Candida albicans [1])	MIC (Sporothrix schenckii)	MIC (Candida albicans [2])	MIC (Candida parapsilosis)	MIC (Microsporum canis)	Structure (SMILES)	Cure (Cavia porcellus [3])	ED50 (Cavia porcellus [4])	Cure (Cavia porcellus [5])
> 200 µg/mL	0.01 µg/mL (≈ 0.0275 µM)	> 200 µg/mL	1.56 µg/mL (≈ 4.29 µM)	> 200 µg/mL	0.8 µg/mL (≈ 2.2 µM)	0.01 µg/mL (≈ 0.0275 µM)	C=C(c1ccccc1)c1ccc(CN(C)Cc2cccc3ccccc23)cc1	–	–	–
> 200 µg/mL	10 µg/mL (≈ 29.6 µM)	> 200 µg/mL	> 200 µg/mL	> 200 µg/mL	> 200 µg/mL	> 200 µg/mL	CN(Cc1ccc(-c2ccccc2)cc1)Cc1cccc2ccccc12	–	–	–
0.1 µg/mL (≈ 0.259 µM)	0.003 µg/mL (≈ 0.00778 µM)	0.8 µg/mL (≈ 2.07 µM)	0.2 µg/mL (≈ 0.519 µM)	0.4 µg/mL (≈ 1.04 µM)	0.05 µg/mL (≈ 0.13 µM)	0.003 µg/mL (≈ 0.00778 µM)	CN(Cc1ccc(C(C)(C)c2ccccc2)cc1)Cc1cccc2ccsc12	–	–	–
> 200 µg/mL	0.4 µg/mL (≈ 1.13 µM)	> 200 µg/mL	> 200 µg/mL	> 200 µg/mL	> 200 µg/mL	0.8 µg/mL (≈ 2.26 µM)	CN(Cc1ccc(Oc2ccccc2)cc1)Cc1cccc2ccccc12	–	–	–
> 200 µg/mL	0.05 µg/mL (≈ 0.137 µM)	> 200 µg/mL	> 200 µg/mL	> 200 µg/mL	50 µg/mL (≈ 137 µM)	0.1 µg/mL (≈ 0.274 µM)	CN(Cc1ccc(C(=O)c2ccccc2)cc1)Cc1cccc2ccccc12	–	–	–
0.2 µg/mL (≈ 0.476 µM)	0.02 µg/mL (≈ 0.0476 µM)	1.56 µg/mL (≈ 3.71 µM)	0.8 µg/mL (≈ 1.9 µM)	1.56 µg/mL (≈ 3.71 µM)	0.1 µg/mL (≈ 0.238 µM)	0.02 µg/mL (≈ 0.0476 µM)	CN(Cc1ccc(C(C)(C)c2ccccc2)cc1)Cc1cccc2c(Cl)csc12	–	–	–
12.5 µg/mL (≈ 31.8 µM)	0.1 µg/mL (≈ 0.254 µM)	6.25 µg/mL (≈ 15.9 µM)	0.4 µg/mL (≈ 1.02 µM)	6.25 µg/mL (≈ 15.9 µM)	0.1 µg/mL (≈ 0.254 µM)	0.1 µg/mL (≈ 0.254 µM)	Cc1ccc(C(C)(C)c2ccc(CN(C)Cc3cccc4ccccc34)cc2)cc1	–	–	–
0.4 µg/mL (≈ 1.26 µM)	0.006 µg/mL (≈ 0.0189 µM)	25 µg/mL (≈ 78.7 µM)	0.2 µg/mL (≈ 0.63 µM)	12.5 µg/mL (≈ 39.4 µM)	0.8 µg/mL (≈ 2.52 µM)	0.01 µg/mL (≈ 0.0315 µM)	CN(Cc1ccc(C(C)(C)C)cc1)Cc1cccc2ccccc12 [BUTENAFINE]	–	–	–
